Results on five compounds are retold here after ChEMBL document CHEMBL1139946, “1-Aryl-4,6-dihydropyrazolo[4,3-d][1]benzazepin-5(1H)-ones: a new class of antiproliferative agents with selectivity for human leukemia and breast cancer cell lines” (Eur J Med Chem, 2007).

The test system of one assay is MCF7. In words: Antiproliferative activity against human MCF7 cells at 100 uM after 48 hrs relative to control. It is filed as functional. As to conditions: MCF7, 48 h. An outline of the steps:
(§1)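 NCI three-cell-line prescreen (MCF7 breast, NCI-H460 non-small cell lung, SF-268 CNS). Cells inoculated and preincubated in microtiter plates, then exposed to test agent at 10^-4 M for 48 h. Alamar blue end-point read-out. Growth of treated cells expressed as percent of untreated control cells.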

The test system of the next assay is NCI-H460. In words: Antiproliferative activity against human NCI-H460 cells at 100 uM after 48 hrs relative to control. As to conditions: NCI-H460, 48 h. It is filed as functional. An outline of the steps:
as §1

A further assay has as its system SF-268. In words: Antiproliferative activity against human SF268 cells at 100 uM after 48 hrs relative to control. The class given is functional. As to conditions: SF-268, 48 h. An outline of the steps: as §1
In assay [1] the target is T1, Ephrin type-B receptor 4 (Homo sapiens) (UniProt P54760).
T1 sequence (whole entry): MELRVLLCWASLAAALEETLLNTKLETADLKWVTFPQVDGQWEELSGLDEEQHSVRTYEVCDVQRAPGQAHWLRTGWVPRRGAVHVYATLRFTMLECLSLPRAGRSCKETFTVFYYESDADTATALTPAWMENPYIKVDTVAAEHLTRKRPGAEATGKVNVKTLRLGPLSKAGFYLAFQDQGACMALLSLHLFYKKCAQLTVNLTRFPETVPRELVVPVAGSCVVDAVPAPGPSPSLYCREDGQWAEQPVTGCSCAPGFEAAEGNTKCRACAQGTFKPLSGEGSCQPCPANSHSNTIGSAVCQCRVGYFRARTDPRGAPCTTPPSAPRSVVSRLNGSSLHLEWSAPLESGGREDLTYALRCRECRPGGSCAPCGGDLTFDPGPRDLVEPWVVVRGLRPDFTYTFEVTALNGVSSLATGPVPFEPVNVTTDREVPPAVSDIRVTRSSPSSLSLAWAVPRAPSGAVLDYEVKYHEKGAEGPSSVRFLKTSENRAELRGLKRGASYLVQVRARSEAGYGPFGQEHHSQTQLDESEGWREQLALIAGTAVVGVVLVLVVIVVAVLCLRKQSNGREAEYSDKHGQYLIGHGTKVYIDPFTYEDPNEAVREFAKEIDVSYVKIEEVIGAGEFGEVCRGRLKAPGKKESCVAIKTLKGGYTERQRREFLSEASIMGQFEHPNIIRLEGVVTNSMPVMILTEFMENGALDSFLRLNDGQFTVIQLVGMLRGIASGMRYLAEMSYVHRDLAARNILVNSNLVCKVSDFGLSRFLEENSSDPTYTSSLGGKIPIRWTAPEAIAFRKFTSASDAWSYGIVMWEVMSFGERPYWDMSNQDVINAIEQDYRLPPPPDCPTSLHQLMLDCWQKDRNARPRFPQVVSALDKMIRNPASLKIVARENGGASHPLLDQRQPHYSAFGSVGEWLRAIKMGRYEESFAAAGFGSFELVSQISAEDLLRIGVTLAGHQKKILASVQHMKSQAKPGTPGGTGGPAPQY
In words: Inhibition of EphB4 at 10 uM.

Assay [2] concerns the target Focal adhesion kinase 1 (Homo sapiens) (UniProt Q05397). Nature of the assay: Inhibition of FAK at 10 uM.
Assay [3] has as its target Proto-oncogene tyrosine-protein kinase Src (Homo sapiens) (UniProt P12931). Nature of the assay: Inhibition of SRC at 10 uM.
Assay [4] has as its target Hepatocyte growth factor receptor (Homo sapiens) (UniProt P08581). In words: Inhibition of MET at 10 uM.
In assay [5] the target is Vascular endothelial growth factor receptor 2 (Homo sapiens) (UniProt P35968). Nature of the assay: Inhibition of VEGFR2 at 10 uM.
Vascular endothelial growth factor receptor 2 (Homo sapiens), sequence (P35968 whole entry): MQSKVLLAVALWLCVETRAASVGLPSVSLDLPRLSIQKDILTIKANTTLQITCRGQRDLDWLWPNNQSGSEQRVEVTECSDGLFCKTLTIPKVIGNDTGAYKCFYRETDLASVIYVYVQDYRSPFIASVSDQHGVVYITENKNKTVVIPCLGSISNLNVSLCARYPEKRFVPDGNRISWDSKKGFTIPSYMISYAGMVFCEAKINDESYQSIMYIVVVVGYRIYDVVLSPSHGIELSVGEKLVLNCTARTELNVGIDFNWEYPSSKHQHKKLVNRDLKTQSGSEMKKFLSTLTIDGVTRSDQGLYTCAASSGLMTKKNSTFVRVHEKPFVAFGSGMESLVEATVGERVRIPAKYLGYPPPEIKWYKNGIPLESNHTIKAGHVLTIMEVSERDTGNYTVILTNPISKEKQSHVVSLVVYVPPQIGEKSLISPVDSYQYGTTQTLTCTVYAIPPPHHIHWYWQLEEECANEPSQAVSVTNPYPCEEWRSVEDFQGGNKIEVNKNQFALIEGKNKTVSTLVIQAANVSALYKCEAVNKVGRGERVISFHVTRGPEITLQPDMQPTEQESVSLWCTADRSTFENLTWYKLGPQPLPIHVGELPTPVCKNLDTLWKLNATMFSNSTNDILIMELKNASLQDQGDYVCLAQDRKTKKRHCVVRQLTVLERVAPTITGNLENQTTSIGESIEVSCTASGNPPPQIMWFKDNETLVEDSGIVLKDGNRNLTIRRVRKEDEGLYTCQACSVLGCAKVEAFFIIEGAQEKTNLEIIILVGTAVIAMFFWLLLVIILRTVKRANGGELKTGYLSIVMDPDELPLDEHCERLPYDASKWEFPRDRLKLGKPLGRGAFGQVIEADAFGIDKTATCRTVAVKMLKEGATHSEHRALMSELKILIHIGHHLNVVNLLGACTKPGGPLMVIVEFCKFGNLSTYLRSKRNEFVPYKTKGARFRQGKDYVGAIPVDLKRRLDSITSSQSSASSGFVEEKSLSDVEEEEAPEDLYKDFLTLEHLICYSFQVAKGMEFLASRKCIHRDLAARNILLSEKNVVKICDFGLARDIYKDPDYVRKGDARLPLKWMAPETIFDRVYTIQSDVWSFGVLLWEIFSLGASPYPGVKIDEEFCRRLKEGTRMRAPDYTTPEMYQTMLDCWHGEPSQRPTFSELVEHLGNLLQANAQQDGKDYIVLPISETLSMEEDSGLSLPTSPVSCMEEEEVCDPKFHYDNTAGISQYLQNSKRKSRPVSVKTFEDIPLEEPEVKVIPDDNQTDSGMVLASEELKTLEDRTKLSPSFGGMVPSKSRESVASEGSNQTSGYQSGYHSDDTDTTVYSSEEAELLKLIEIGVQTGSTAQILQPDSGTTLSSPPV
The target of assay [6] is RAC-alpha serine/threonine-protein kinase (Homo sapiens) (UniProt P31749). Nature of the assay: Inhibition of AKT1 at 10 uM.
RAC-alpha serine/threonine-protein kinase (Homo sapiens), sequence (P31749 whole entry): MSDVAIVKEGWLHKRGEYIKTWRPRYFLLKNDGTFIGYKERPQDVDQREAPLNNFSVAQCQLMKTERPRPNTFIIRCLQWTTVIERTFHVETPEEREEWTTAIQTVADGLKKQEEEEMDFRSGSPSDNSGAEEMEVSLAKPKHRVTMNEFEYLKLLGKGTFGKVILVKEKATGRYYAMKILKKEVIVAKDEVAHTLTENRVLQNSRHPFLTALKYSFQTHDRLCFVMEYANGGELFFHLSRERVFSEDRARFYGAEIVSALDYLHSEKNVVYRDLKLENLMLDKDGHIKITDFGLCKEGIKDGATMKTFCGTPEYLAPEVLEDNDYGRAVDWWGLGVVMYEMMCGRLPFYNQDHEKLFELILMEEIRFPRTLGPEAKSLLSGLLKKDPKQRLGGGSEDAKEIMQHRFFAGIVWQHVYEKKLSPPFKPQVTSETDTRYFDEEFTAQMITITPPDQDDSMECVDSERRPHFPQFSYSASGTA
Assay [7] addresses T2, Aurora kinase A (Homo sapiens) (UniProt O14965).
T2 sequence (whole entry): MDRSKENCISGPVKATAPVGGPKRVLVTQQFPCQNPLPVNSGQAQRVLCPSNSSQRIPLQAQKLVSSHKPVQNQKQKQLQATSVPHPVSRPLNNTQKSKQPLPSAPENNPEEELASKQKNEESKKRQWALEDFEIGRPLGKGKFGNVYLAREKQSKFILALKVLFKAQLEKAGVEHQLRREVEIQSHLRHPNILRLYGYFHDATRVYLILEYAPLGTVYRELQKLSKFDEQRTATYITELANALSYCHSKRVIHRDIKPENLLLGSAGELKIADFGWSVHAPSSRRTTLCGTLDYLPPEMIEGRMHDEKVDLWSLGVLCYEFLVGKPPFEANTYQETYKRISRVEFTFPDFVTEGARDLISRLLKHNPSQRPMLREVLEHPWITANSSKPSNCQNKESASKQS
In words: Inhibition of aurora A at 10 uM.

For assay [8], the target named is Aurora kinase B (Homo sapiens) (UniProt Q96GD4). Nature of the assay: Inhibition of aurora B at 10 uM.
For assay [9], the target named is Serine/threonine-protein kinase PLK1 (Homo sapiens) (UniProt P53350). In words: Inhibition of PLK1 at 10 uM.
Serine/threonine-protein kinase PLK1 (Homo sapiens), sequence (P53350 whole entry): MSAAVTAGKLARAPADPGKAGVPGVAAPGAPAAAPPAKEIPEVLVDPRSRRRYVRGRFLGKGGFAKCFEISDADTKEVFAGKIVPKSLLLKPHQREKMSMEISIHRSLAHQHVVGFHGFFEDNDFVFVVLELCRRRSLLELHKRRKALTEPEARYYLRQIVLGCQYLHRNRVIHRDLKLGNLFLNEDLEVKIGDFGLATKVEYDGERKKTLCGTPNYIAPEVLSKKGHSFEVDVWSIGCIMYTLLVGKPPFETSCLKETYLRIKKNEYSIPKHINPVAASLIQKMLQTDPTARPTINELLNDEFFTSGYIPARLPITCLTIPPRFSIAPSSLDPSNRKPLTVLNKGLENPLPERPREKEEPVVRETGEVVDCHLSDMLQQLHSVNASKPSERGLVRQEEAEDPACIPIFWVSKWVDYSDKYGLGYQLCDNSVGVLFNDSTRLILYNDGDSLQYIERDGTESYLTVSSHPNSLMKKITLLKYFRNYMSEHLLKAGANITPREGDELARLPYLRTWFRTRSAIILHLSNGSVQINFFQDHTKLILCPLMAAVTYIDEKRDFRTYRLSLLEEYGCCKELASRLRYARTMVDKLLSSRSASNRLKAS
Assay [10] addresses Receptor-type tyrosine-protein kinase FLT3 (Homo sapiens) (UniProt P36888). In words: Inhibition of FLT3 at 10 uM.
The target in assay [11] is Platelet-derived growth factor receptor beta (Homo sapiens) (UniProt P09619). Nature of the assay: Inhibition of PDGFRbeta at 10 uM.
Platelet-derived growth factor receptor beta (Homo sapiens), sequence (P09619 whole entry): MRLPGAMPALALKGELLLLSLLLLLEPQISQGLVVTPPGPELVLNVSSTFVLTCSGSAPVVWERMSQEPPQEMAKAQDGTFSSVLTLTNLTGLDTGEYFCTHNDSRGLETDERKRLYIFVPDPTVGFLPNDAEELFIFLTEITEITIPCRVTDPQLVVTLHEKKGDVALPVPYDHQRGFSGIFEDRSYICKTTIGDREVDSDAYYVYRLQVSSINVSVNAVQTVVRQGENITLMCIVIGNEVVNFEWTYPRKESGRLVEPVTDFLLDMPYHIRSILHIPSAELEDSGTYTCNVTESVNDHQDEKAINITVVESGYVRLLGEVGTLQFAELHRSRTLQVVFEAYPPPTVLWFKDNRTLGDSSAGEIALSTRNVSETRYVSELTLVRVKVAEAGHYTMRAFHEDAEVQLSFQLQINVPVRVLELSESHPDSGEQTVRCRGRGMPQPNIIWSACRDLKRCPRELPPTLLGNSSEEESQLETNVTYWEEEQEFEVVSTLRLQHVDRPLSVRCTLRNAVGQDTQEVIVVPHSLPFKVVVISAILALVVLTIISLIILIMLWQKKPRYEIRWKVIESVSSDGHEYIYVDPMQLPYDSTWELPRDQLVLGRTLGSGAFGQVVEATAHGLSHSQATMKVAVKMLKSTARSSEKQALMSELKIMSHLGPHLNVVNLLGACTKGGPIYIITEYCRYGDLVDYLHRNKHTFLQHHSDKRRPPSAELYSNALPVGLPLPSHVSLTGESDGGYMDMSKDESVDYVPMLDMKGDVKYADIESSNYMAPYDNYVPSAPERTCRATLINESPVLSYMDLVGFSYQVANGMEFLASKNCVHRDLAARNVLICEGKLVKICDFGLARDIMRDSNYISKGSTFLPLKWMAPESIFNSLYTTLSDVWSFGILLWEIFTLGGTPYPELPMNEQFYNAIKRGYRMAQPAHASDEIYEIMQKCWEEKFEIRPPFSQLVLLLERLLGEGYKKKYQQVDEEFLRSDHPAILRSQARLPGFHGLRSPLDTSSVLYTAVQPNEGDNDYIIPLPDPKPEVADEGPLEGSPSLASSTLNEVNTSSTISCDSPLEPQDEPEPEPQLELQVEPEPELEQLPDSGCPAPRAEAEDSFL
Assay [12] addresses 3-phosphoinositide-dependent protein kinase 1 (Homo sapiens) (UniProt O15530). Nature of the assay: Inhibition of PDK1 at 10 uM.

A value given as a limit tells only on which side of the number the result lay.

Hepatocyte growth factor receptor (Homo sapiens), sequence (P08581 whole entry): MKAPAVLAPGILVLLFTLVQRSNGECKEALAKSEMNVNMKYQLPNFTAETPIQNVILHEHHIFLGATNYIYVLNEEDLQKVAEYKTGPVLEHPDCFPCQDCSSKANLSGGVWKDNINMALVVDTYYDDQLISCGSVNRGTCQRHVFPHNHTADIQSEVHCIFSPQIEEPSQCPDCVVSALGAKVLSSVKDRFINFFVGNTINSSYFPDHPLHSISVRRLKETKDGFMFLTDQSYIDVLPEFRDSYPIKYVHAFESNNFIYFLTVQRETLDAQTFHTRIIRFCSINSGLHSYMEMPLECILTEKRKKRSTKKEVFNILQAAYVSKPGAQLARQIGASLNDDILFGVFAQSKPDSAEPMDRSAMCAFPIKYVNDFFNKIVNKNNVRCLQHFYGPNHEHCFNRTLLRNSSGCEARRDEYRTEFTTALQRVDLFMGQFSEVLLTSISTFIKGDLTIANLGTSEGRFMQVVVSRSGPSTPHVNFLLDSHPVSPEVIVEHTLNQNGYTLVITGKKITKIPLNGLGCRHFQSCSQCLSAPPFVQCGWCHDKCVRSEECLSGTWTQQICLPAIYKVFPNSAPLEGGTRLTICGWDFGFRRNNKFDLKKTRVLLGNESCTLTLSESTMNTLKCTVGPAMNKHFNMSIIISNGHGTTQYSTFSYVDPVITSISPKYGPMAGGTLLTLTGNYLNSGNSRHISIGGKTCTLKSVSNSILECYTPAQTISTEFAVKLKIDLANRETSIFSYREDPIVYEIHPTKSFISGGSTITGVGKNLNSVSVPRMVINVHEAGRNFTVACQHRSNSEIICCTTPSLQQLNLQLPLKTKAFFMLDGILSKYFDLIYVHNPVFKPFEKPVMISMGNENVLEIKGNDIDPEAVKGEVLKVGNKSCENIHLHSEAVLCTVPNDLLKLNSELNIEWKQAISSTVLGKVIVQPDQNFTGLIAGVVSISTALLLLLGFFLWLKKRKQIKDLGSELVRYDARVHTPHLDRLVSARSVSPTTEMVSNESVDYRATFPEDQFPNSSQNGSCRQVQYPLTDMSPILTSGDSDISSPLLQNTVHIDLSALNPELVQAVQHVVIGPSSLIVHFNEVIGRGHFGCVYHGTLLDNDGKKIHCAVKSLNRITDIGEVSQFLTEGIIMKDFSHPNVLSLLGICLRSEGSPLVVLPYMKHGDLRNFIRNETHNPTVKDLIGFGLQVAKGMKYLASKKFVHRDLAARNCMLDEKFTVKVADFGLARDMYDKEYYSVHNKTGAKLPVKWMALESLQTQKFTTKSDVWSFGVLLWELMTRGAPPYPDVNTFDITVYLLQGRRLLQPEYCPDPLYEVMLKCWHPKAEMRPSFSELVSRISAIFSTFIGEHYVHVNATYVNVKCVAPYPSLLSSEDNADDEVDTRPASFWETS

Usually inhibition stands for the change of the read-out against control, counted positive when it falls. High values mean strong suppression, low ones little suppression. `O=C1Cc2cnn(-c3ccc([N+](=O)[O-])cc3)c2-c2ccccc2N1`: the growth, % of control at 100 µM is 55% in the assay on MCF7, 62% in the assay on NCI-H460 and 62% with SF-268. Besides, the inhibition in assay [1], in [2], in assay [3], in assay [4], in [5] and in [6] was below 40% each time. The inhibition in [7], in assay [8], in assay [9], in assay [10], in assay [11] and in assay [12] was below 40% in each case.

Regarding `O=C1Cc2cnn(-c3cccc(Cl)c3)c2-c2ccccc2N1`, the results for the growth, % of control at 100 µM in the assay on MCF7, with NCI-H460 and in the assay with SF-268 were 64%, 39% and 101%, respectively. In addition, the inhibition in [1], in assay [2], in assay [3], in assay [4], in assay [5] and in assay [6] was below 40% each time. Moreover, the inhibition in assay [7], in [8], in assay [9], in [10], in [11] and in [12] was below 40% each time.

In the case of `Cc1ccccc1-n1ncc2c1-c1ccccc1NC(=O)C2`, the growth, % of control at 100 µM in the assay on MCF7 was found to be 64%; in the assay with NCI-H460, 49%; in the assay with SF-268, 98%. The inhibition in assay [1], in assay [2], in [3], in [4], in assay [5] and in assay [6] was below 40% each time. For the same compound, the inhibition in assay [7], in [8], in assay [9], in [10], in [11] and in assay [12] was below 40% in each case.

As to `O=C1Cc2cnn(-c3ccc(Br)cc3)c2-c2ccccc2N1`, the growth, % of control at 100 µM in the assay on MCF7 came to 51%; in the assay on NCI-H460, 32%; in the assay on SF-268, 98%. The inhibition in assay [1], in assay [2], in assay [3], in [4], in assay [5] and in assay [6] was below 40% in each case. The inhibition in assay [7], in assay [8], in assay [9], in assay [10], in assay [11] and in assay [12] was below 40% throughout.

Regarding `O=C1Cc2cnn(-c3ccccc3F)c2-c2ccccc2N1`, the growth, % of control at 100 µM is 66% in the assay with MCF7, 49% with NCI-H460 and 98% in the assay on SF-268. Moreover, the inhibition in assay [1], in [2], in assay [3], in assay [4], in assay [5] and in [6] was below 40% in each case. Moreover, the inhibition in assay [7], in assay [8], in assay [9], in assay [10], in assay [11] and in [12] was below 40% in each case.
